aSyn 5UTR inh: 5' untranslated region of α-synuclein, MLPCN primary screen | alpha-synuclein 5'UTR reporter, inhibitor activity | inhibition, % (tested at 7.5 µM) | 300,000 compounds, 0.82% hits | AID 1813; in the data active = inhibition above about 60%;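 also: H4 neuroglioblastoma cells stably carrying SNCA 5'UTR luciferase fusion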
CSC inhib: blocks cancer stem cells | 300,000 compounds, 1.1% hits | inhibition, % at 7.5 µM | cancer stem cell-like cells viability, luminescence; in the data active = inhibition above about 75%; tested in HMLE shEcad cells
SKKanGAS inh: SKKanGAS growth inhibition; S. pyogenes SKKanGAS, kanamycin growth, BacTiter-Glo, 6 h; inhibition, % at 7.5 µM; 300,000 compounds, 1.3% hits;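 active = mean replicate score, as percent of positive control median, at least 50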;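 also: strain carries kanamycin resistance gene driven by streptokinase promoter and grows in 40 µg/ml kanamycin; loss of luminescence reflects streptokinase promoter inhibition or plain growth inhibition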
T cruzi repl: blocks replication of Trypanosoma cruzi; T. cruzi beta-gal in NIH3T3, luminescence, 90 h; inhibition, % (concentration not given with the values); 300,000 compounds, 1.4% hits; AID 1885;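 active = mean inhibition across valid replicates above about 55%, limit read from the data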;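 also: signal also drops with host cell toxicity which is not excluded here; higher percent means less beta-gal luminescence so fewer parasites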
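System: NIH/3T3 fibroblasts plus reporter T. cruzi. Medium: DMEM plus 2% FBS. Probe or stimulus: 5000 reporter trypomastigotes per well. Compound: single 50 nL compound addition per well in DMSO. Incubation: co-culture of at least 90 h after 3 h attachment. Detection: GalScreen β-gal luminescence, detergent lysis, 60 min. Evaluation: parasite load inhibition, %.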
Mdm2 MdmX PPI: disrupts the human Mdm2-MdmX interaction. AID 485346. 330,000 compounds, 3% hits. SaOS-2 split-luciferase Mdm2/MdmX complementation, luminescence. O15151+Q00987. inhibition, % at 8 µM;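 active = inhibition of at least 50% at 8 µM in the primary screen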
Target sequence (O15151 whole entry, looked up): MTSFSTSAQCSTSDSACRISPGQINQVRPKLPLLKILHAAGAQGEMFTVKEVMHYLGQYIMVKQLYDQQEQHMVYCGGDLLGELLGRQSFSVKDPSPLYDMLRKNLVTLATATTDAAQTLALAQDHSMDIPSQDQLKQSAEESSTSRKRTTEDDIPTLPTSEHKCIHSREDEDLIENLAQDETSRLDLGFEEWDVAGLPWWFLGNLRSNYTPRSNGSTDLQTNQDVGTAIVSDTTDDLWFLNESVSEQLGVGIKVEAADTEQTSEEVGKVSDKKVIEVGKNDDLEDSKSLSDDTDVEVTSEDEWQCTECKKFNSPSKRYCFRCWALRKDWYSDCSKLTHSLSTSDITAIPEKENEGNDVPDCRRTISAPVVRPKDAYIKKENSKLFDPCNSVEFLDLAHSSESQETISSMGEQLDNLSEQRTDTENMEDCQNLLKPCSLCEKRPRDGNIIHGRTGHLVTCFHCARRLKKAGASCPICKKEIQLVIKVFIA
Target sequence (Q00987 whole entry, looked up): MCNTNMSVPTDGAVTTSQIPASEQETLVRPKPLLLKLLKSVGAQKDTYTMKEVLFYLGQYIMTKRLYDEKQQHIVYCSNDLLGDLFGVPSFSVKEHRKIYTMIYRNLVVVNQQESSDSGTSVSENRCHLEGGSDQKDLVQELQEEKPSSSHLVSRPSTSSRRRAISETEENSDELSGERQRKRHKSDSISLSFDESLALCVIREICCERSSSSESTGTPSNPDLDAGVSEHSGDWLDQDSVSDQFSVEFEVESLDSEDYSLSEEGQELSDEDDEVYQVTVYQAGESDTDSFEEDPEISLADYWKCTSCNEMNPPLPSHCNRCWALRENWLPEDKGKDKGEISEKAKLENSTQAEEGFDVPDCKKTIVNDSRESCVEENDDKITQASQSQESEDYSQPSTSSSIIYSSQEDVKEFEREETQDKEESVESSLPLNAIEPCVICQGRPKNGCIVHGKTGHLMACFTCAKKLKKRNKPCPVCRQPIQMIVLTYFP
Numbers stand for hits; – = inactive; ? = inconclusive; · = not tested or not shown. Sampled rows, rich in hits. Any-hit rate of the full collection: about 5.4%.

SMILES | aSyn 5UTR inh | CSC inhib | SKKanGAS inh | T cruzi repl | Mdm2 MdmX PPI
COc1ccc(NC(=O)CN(C)C(=O)Cc2ccc3c(c2)CCC3)cc1 | – | – | – | – | –
O=C(NNc1cc(Br)c(O)c(Br)c1)c1ccccc1 | – | – | – | – | –
Cc1ccc(-c2nc(CNC(=O)c3ccco3)cs2)cc1 | – | – | – | – | –
COc1cc(C(=O)Nc2ccc(S(=O)(=O)Nc3nccc(C)n3)cc2)c([N+](=O)[O-])cc1OC | – | – | – | – | –
CCCn1c(=O)c(C(=O)NNC(=O)c2ccccc2Cl)c(O)c2ccccc21 | – | · | 86 | – | –
Cc1cccc2cc(CN(Cc3cccs3)Cc3nnnn3Cc3ccccc3)c(=O)[nH]c12 | – | – | – | 63.2 | –
CN1CCN(c2ccc(S(=O)(=O)N3CCCCC3)cc2NC(=O)/C=C/c2ccc(Cl)c([N+](=O)[O-])c2)CC1 | – | 98 | – | 60 | –
O=C(c1cc2ccccc2o1)N(Cc1nnc(-c2ccccc2Cl)o1)C1CC1 | – | – | – | – | –
COCCN(C(=O)C1CCCC1)c1c(N)n(Cc2ccccc2)c(=O)[nH]c1=O | – | – | – | – | –
Cc1cccc(NC(=S)N=Nc2c(O)n(CN3CCOCC3)c3ccccc23)c1C | – | – | · | – | –
Clc1ccc(CSc2nnnn2-c2ccc3c(c2)OCO3)c(Cl)c1 | – | 82 | – | – | –
COc1cc(/C=C/C(=O)OCC(=O)NCCN2C(=O)CSC2=O)ccc1OCC#N | · | – | · | · | –
CCOC(=O)C1=NN(C(=O)c2ccc(OC)cc2)C(O)(c2ccc(Cl)cc2)C1 (centres undefined) | – | – | 53 | – | –
COc1ccc(/C=C(/C(=O)c2ccc(Cl)cc2Cl)n2cncn2)cc1 | – | – | – | 62 | –
Cc1ccc(C(=O)NCc2ccco2)cc1S(=O)(=O)Nc1cccc(Cl)c1 | – | – | – | – | –
CCN(CC)CCNC(=O)c1ccc(Sc2ccc(C)cc2)c(NC(C)=O)c1 | – | – | – | – | –
O=C(NC1CCCc2c1cnn2-c1ccc(F)cc1F)c1ccccn1 (centres undefined) | – | – | – | – | –
CCCn1c(NC(=O)c2cccc(C)c2C)nc2ccccc21 | – | – | 51.8 | ? | –
O=C1N/C(=N\N=C\c2ccccn2)SC1Cc1cccc(SC(F)F)c1 (centres undefined) | – | 111 | 94 | 69 | –
CN(C)c1ccc2c(c1)Sc1cc(N(C)C)ccc1N2C(=O)c1ccccc1 | – | – | – | 60 | –
COc1ccc([C@@H]2CC(=O)c3c(O)cc(O)cc3O2)cc1O | · | – | · | · | –
Fc1ccc(N2CCN(Cc3cn[nH]c3-c3ccccc3)CC2)cc1 | – | – | 52 | – | –
Cc1ccc(NC(=S)N2CCn3cccc3C2c2cccnc2)cc1 (centres undefined) | – | – | – | – | –
CCc1ccc2nc(N(CCN(C)C)C(=O)c3ccc4ncsc4c3)sc2c1 | – | – | – | 63.8 | –
Cc1cc(C=C2C(=O)c3ccccc3C2=O)c(C)n1-c1ccc(C(=O)O)cc1 | – | – | – | – | –
SMILES | aSyn 5UTR inh | CSC inhib | SKKanGAS inh | T cruzi repl | Mdm2 MdmX PPI
O=C(Nc1cccc(C(F)(F)F)c1)c1cccnc1N1CCN(c2ccccc2)CC1 | – | – | 51 | – | –
CCOC(=O)c1c(Nc2ccccc2)sc(/C=C2\C=Nc3ccccc32)c1O | – | – | – | – | –
Cc1ccoc1C(=O)Nc1ccc2ccccc2c1 | – | – | – | – | –
Cc1nn(-c2ccccc2)c(Cl)c1/C=N/Nc1nc2ccccc2n1C | – | – | – | 55 | –
O=C(/C=C/c1cc(Br)ccc1O)c1ccco1 | – | ? | – | – | –
CCN(CC(=O)Nc1ccc(OC)cc1)C(=O)CSCC(=O)Nc1cc(C)on1 | · | – | · | · | –
CCN1C(=O)/C(=C2/Sc3ccccc3N2CC)S/C1=N\c1ncn[nH]1 | – | – | – | – | –
O=C1/C(=C\c2cc([N+](=O)[O-])ccc2O)SC(=S)N1Cc1ccc(Cl)cc1 | – | 104 | 96 | – | ·
CC1(C)Cc2c(C#N)c(NC3CCCCC3)nc(-c3ccco3)c2CO1 | – | 77.4 | – | – | –
COc1ccc(NC(=S)N2CCC(NC(=O)c3ccc(F)cc3)CC2)cc1 | – | · | – | – | –
O=C(Nc1nc2ccc(S(=O)(=O)N3CCCC3)cc2s1)c1ccccn1 | – | – | – | 63.8 | –
